Laboratory results from publication PMC6997517 (EBioMedicine, 2020).

What was measured:
CIA mice [1] = experiment: Collagen-induced arthritis; assay type: in vivo, mouse (DBA/1 J)
In short: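 Male DBA/1J mice (6–7 weeks, 20–23 g) immunised at tail base with 100 μg chicken type II collagen in an equal volume of complete Freund's adjuvant (day 0), boosted day 20. Groups of n = 7. Test compound (2·5 or 10 nmol/g) or methotrexate (2 mg/kg) in saline given i.p. once daily from day 22. Body weight, paw volume and arthritis index tracked. […] (maximum 16), twice weekly.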

TLR4 [2] = experiment: Cytokine ELISA, LPS-stimulated mBMDMs; assay type: cell-based, mouse; settings: TIP3 1 h, then LPS 24 h
In short: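 Bone marrow flushed from femurs and tibiae of 6–7-week-old C57BL/6J mice, then differentiated with M-CSF (25 ng/ml) for 3–4 days. Cells harvested with trypsin-EDTA and replated; experiments run after 24 h. Cells pretreated with test compound for 1 h, then co-treated with LPS for 24 h. Secreted IL-6 and TNF-α measured by mouse ELISA kits.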

CIA mice [3] = experiment: Micro-CT and histology of knee joints, CIA model; assay type: in vivo, mouse (DBA/1 J)
In short: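 DBA/1J collagen-induced arthritis mice, dosed i.p. daily from day 22. Knee bone samples fixed in 10% formalin and scanned by in vivo micro-CT. Bone mineral density measured at 1 mm below the top of the tibia within a set region of interest. Joint sections stained with H&E and examined for synovial hyperplasia, pannus, immune-cell infiltration and joint-space narrowing.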

HEK-Blue™ hTLR4 cells = experiment: MTT cell viability, HEK-Blue hTLR4 cells; assay type: cell-based, human; settings: n ≥ 3
In short: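 MTT colourimetric viability assay. HEK-Blue hTLR4 cells (high-glucose DMEM, 10% FBS, normocin) seeded at 5 × 10^4/well. RAW264.7 cells seeded at 2 × 10^5/well. Both grown overnight before exposure to test compound.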

TLR4 [4] = experiment: Quantitative RT-PCR, LPS-stimulated THP-1 cells; assay type: cell-based, human; settings: TIP3 50 μM 1 h, then LPS 4 h; normalized to GAPDH
In short: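 THP-1 cells pretreated with test compound (50 μM) for 1 h, then LPS (100 ng/ml) added for 4 h. Total RNA extracted with TRIzol and cDNA synthesised. SYBR Green qPCR run with primers for IL-1β, IL-6, IL-8, TNF-α, with β-actin and GAPDH as references. Relative expression calculated by the ΔΔCt method.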

[5] = test system: mice with IMQ-induced psoriasis-like disease; experiment: Histology and immunohistochemistry of back skin, psoriasis model; assay type: in vivo, mouse (C57BL/6)
In short: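 Back-skin lesions from imiquimod-treated C57BL/6 mice fixed in 4% paraformaldehyde, paraffin-embedded and sectioned at 7 μm. H&E staining used for epidermal/dermal thickness, measured by microscopy. Immunohistochemistry done with HRP/DAB detection using primary antibodies to CD68, CD4 and IL-17.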

TLR3 = experiment: Cytokine ELISA, poly; assay type: cell-based, mouse; settings: mBMDMs, poly(I:C)
In short: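 Bone marrow flushed from femurs and tibiae of C57BL/6J mice (6–7 weeks). Cultured in DMEM/10% FBS with M-CSF (25 ng/ml) for 3–4 days, detached with trypsin-EDTA, replated, and used 24 h later. Seeded and grown overnight, stimulated with poly(I:C) plus test compound. Secreted IFN-β measured after 24 h by mouse IFN-β ELISA.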

[6] = test system: TLR4-mediated NLRP3 inflammasome; experiment: NLRP3 inflammasome activation, IL-1β secretion, LPS-primed THP-1 cells; assay type: cell-based, human; settings: THP-1 primed with LPS, activated with Nigericin; n ≥ 3
TLR9 = experiment: TNF-α secretion, CpG-ODN-stimulated RAW264.7 cells; assay type: cell-based, murine; settings: TIP3 at 50 μM
In short: (§1)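 RAW264.7 cells seeded at 2 × 10^5/well (96-well) or 5 × 10^5/well (24-well), grown overnight, then treated with test compound. Stimulus: poly(I:C), CpG-ODN (15), FSL-1 (16) or R848 (17). Supernatant cytokines read after 24 h by mouse ELISA kits (IFN-β, IL-6, TNF-α). Cells kept at 37 °C, 5% CO2.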

TLR4 [7] = experiment: Quantitative RT-PCR, LPS-stimulated RAW264.7 cells; assay type: cell-based, murine; settings: TIP3 50 μM 1 h before LPS 100 ng/ml, 3 h; normalized to β-actin
In short: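 Total RNA isolated with TRIzol and reverse-transcribed to cDNA. qPCR run with SYBR Green and gene-specific primers (reference genes β-actin and Gapdh). Relative expression calculated by the ΔΔCt method.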

TLR4 [8] = experiment: Cytokine ELISA, LPS-stimulated RAW264.7 cells; assay type: cell-based, murine; settings: n ≥ 3
In short: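 Murine macrophages seeded at 2 × 10^5/well (96-well) or 5 × 10^5/well (24-well) and grown overnight, then treated with test compound and LPS. After 24 h treatment, secreted IFN-β was measured by pre-coated mouse IFN-β ELISA. Mouse IL-6 and mouse TNF-α were measured by ELISA kits.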

TLR4 [9] = experiment: NO secretion assay, LPS-stimulated RAW264.7 cells; assay type: cell-based, murine; settings: absorbance at 550 nm
In short: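 RAW264.7 cells seeded at 2 × 10^5/well in 96-well format and grown overnight. After treatment with test compound and LPS, nitric oxide in the culture medium was quantified with a colourimetric NO detection kit.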

TLR2/6 = experiment: TNF-α secretion, FSL-1-stimulated RAW264.7 cells; assay type: cell-based, murine; settings: TIP3 at 50 μM
In short: as §1

[10] = PAP-TIP3 10 nmol/g, treatment started from day 35
[11] = TIP3 10 and 50 nmol/g, H&E, five skin samples per group

Question: How did the “arthritis index, postarthritis phase treatment” value (CIA mice [1]; [10]) turn out when DYDVCVCH [TIP3] was run?
Answer: The value was “significantly inhibited when compared with the CIA mice”.

Question: And the “body weight, postarthritis phase treatment” value (CIA mice [1]; [10])?
Answer: The value was “did not observe any significant change in body weight”.

Question: What about the “paw volume, postarthritis phase treatment” value (CIA mice [1]; [10]) of the same sequence?
Answer: The value was “significantly inhibited when compared with the CIA mice”.

Question: What about the “loss of body weight” value (CIA mice [1]; TIP3 10 nmol/g or MTX 2 mg/kg, i.p. daily from day 22) of the same sequence?
Answer: Its value is “not observed”.

Question: And the arthritis index (CIA mice [1]; TIP3 10 nmol/g or MTX 2 mg/kg, i.p. daily from day 22, maximal score 16)?
Answer: Its arthritis index is “significantly decreased”.

Question: And the “relative paw volume (large paw volume)” value (CIA mice [1]; TIP3 10 nmol/g or MTX 2 mg/kg, i.p. daily from day 22, plethysmometer)?
Answer: Its value is “TIP3 (10 nmol/g)- and MTX-injected mice did not”.

Question: What about the “induction of RA (arthritic symptoms)” value (CIA mice [1]; i.p. once a day from day 22, vs CIA mice) of the same sequence?
Answer: Its value is “significantly attenuated”.

Question: And the “TLR4-mediated IL-6 secretion” value (TLR4 [2])?
Answer: Its value is “suppressed the TLR4-mediated secretion of IL-6”.

Question: And the “TLR4-mediated TNF-α secretion” value (TLR4 [2])?
Answer: Its value is “suppressed the TLR4-mediated secretion of IL-6 and TNF-α”.

Question: What about the “bone destruction recovery (knee joint)” value (CIA mice [3]; TIP3 10 nmol/g, micro-CT) of the same sequence?
Answer: The value was “remarkable recovery from the bone destruction”.

Question: And the inflammation score (CIA mice [3]; TIP3-treated CIA mice, Fig. 4j synovial hyperplasia score)?
Answer: The inflammation score was “significantly lower inflammation score”.

Question: What about the synovial hyperplasia score (CIA mice [3]; prolonged TIP3 treatment) of the same sequence?
Answer: Its synovial hyperplasia score is “substantially reduces inflammation”.

Question: What about the “cell viability / cytotoxicity” value (HEK-Blue™ hTLR4 cells; 12·5 to 50 μM) of the same sequence?
Answer: The value was “did not show any significant cytotoxicity”.

Question: And the “cell viability / cytotoxicity” value (HEK-Blue™ hTLR4 cells; high concentration, 100 μM)?
Answer: The value was “slight cytotoxicity”.

Question: And the “IL-1β mRNA expression” value (TLR4 [4])?
Answer: Its value is “inhibited LPS-induced mRNA expression”.

Question: What about the “IL-6 mRNA expression” value (TLR4 [4]) of the same sequence?
Answer: The value was “inhibited LPS-induced mRNA expression”.

Question: And the “IL-8 mRNA expression” value (TLR4 [4])?
Answer: Its value is “inhibited LPS-induced mRNA expression of these cytokines and of IL-8”.

Question: What about the “TNF-α mRNA expression” value (TLR4 [4]) of the same sequence?
Answer: Its value is “inhibited LPS-induced mRNA expression”.

Question: And the “thickness of the dermis” value [5, 11]?
Answer: The value was “noticeably attenuated thickness of the epidermis (yellow arrowheads) and dermis”.

Question: What about the “thickness of the epidermis” value [5, 11] of the same sequence?
Answer: Its value is “noticeably attenuated thickness of the epidermis”.

Question: What about the “overexpression of CD4 in skin” value ([5]; immunohistochemistry) of the same sequence?
Answer: The value was “effectively attenuated the overexpression of CD68, CD4”.

Question: And the “overexpression of CD68 in skin” value ([5]; immunohistochemistry)?
Answer: The value was “effectively attenuated the overexpression of CD68”.

Question: And the “overexpression of IL-17 in skin” value ([5]; immunohistochemistry)?
Answer: The value was “effectively attenuated the overexpression of CD68, CD4, and IL-17”.

Question: What about the “TLR3-mediated IFN-β secretion” value (TLR3) of the same sequence?
Answer: The value was “suppressed”.

Question: And the IL-1β secretion [6]?
Answer: Its IL-1β secretion is “dose-dependently inhibits IL-1β secretion in LPS-primed cells”.

Question: What about the “TNF-α secretion mediated by TLR9” value (TLR9) of the same sequence?
Answer: The value was “somewhat weak inhibition”.

Question: What about the “Cxcl-10 mRNA expression” value (TLR4 [7]) of the same sequence?
Answer: Its value is “significantly inhibited the mRNA expression”.

Question: What about the “Ifn-β mRNA expression” value (TLR4 [7]) of the same sequence?
Answer: Its value is “significantly inhibited the mRNA expression”.

Question: What about the “Il-1β mRNA expression” value (TLR4 [7]) of the same sequence?
Answer: The value was “significantly inhibited the mRNA expression”.

Question: What about the “Il-6 mRNA expression” value (TLR4 [7]) of the same sequence?
Answer: The value was “significantly inhibited the mRNA expression”.

Question: And the “Tnf-α mRNA expression” value (TLR4 [7])?
Answer: Its value is “significantly inhibited the mRNA expression”.

Question: What about the “LPS-induced IFN-α secretion” value (TLR4 [8]) of the same sequence?
Answer: The value was “significantly prevented in vitro production of proinflammatory cytokines (TNF-α and IL-6) and IFN-α and -β in a dose-dependent manner”.

Question: And the “LPS-induced IFN-β secretion” value (TLR4 [8])?
Answer: Its value is “significantly prevented in vitro production of proinflammatory cytokines (TNF-α and IL-6) and IFN-α and -β in a dose-dependent manner”.

Question: And the “LPS-induced IL-6 secretion” value (TLR4 [8])?
Answer: Its value is “significantly prevented in vitro production of proinflammatory cytokines (TNF-α and IL-6) and IFN-α and -β in a dose-dependent manner”.

Question: And the “LPS-induced TNF-α secretion” value (TLR4 [8])?
Answer: Its value is “significantly prevented in vitro production of proinflammatory cytokines (TNF-α and IL-6) and IFN-α and -β in a dose-dependent manner”.

Question: And the “LPS-induced extracellular NO secretion” value (TLR4 [9])?
Answer: The value was “represses the LPS-induced extracellular secretion of NO”.

Question: What about the “TNF-α secretion mediated by TLR2/6” value (TLR2/6) of the same sequence?
Answer: Its value is “somewhat weak inhibition”.
